Molecules are shown by their SMILES. ≈ marks a conversion by molar mass, not a printed value.

The test system of assay [1] is Acinetobacter baumannii. Briefly: Antibacterial activity against Acinetobacter baumannii MAD […] in presence of 4 ug/ml clavulanic acid. Format: functional.
Assay [2] concerns Acinetobacter baumannii. Briefly: Antibacterial activity against Acinetobacter baumannii phenotype 1 […] in presence of 4 ug/ml clavulanic acid. Format: functional.
The nature of assay [3]: Antibacterial activity against Escherichia coli DH10B harboring pOXA-97 in presence of 4 ug/ml clavulanic acid. Format: functional, Escherichia coli str. K-12 substr. DH10B.
Assay [4] relates to Acinetobacter baumannii. The assay is described as follows: Antibacterial activity against Acinetobacter baumannii CIP7010 by disk diffusion method in presence of 4 ug/ml clavulanic acid. Format: functional. In general terms: A growth-free zone around the sample is the usual read-out of agar diffusion tests.
Assay [5] relates to Acinetobacter baumannii. The assay is described as follows: Antibacterial activity against Acinetobacter baumannii phenotype 2 […] in presence of 4 ug/ml clavulanic acid. Format: functional.
The subject of assay [6] is Escherichia coli. The assay is described as follows: Antibacterial activity against Escherichia coli TOP10 harboring pOXA-58 in presence of 4 ug/ml clavulanic acid. Format: functional.
Assay [7] relates to Acinetobacter baumannii. Briefly: Antibacterial activity against Acinetobacter baumannii CIP7010 by disk diffusion method. Format: functional. In a few lines:
(§1)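 Disk diffusion on Mueller-Hinton agar plates with β-lactam and non-β-lactam antibiotic disks, interpreted per CLSI guidelines.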

In assay [8] the test system is Acinetobacter baumannii. Briefly: Antibacterial activity against Acinetobacter baumannii MAD […]. Format: functional.
In assay [9] the test system is Acinetobacter baumannii. Briefly: Antibacterial activity against Acinetobacter baumannii phenotype 2 […]. Format: functional. The essentials:
as §1

Assay [10] concerns Escherichia coli. Briefly: Antibacterial activity against Escherichia coli TOP10 harboring pOXA-97. Format: functional.
Assay [11] can be described thus: Antibacterial activity against Escherichia coli DH10B. Format: functional, Escherichia coli str. K-12 substr. DH10B.
For assay [12], the system named is Escherichia coli. The assay is described as follows: Antibacterial activity against Escherichia coli DH10B in presence of 4 ug/ml clavulanic acid. Format: functional. The note with it: K-12 DH10B.
Assay [13] can be described thus: Antibacterial activity against Escherichia coli DH10B harboring pOXA-97. Format: functional, Escherichia coli str. K-12 substr. DH10B.
Assay [14] relates to Acinetobacter baumannii. Briefly: Antibacterial activity against Acinetobacter baumannii phenotype 1 […]. Format: functional. In a few lines:
as §1

The subject of assay [15] is Escherichia coli. Briefly: Antibacterial activity against Escherichia coli TOP10 harboring pOXA-97 in presence of 4 ug/ml clavulanic acid. Format: functional.
Assay [16] concerns Escherichia coli. The assay is described as follows: Antibacterial activity against Escherichia coli TOP10 harboring pOXA-58. Format: functional.
Assay [17] deals with Acinetobacter baumannii. Briefly: Antibacterial activity against Acinetobacter baumannii CIP7010 harboring pOXA-97 by disk diffusion method. Format: functional. The essentials: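 Disk diffusion on Mueller-Hinton agar with β-lactam and non-β-lactam disks, per CLSI guidelines. The strain is an electroporation transformant of recipient CIP7010, with clinical isolates A1 and A2 as plasmid donors, selected on Trypticase soy agar containing 50 μg/ml ticarcillin.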

The subject of assay [18] is Escherichia coli. Briefly: Activity of Escherichia coli TOP10 beta-lactamase OXA-58 assessed per mg of protein at 100 uM. The essentials: (§2)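 Crude extracts made by sonication from A. baumannii clinical isolates and from E. coli TOP10 recombinants expressing OXA-97 or OXA-58. Specific activity measured against imipenem, meropenem, cephalothin, ceftazidime, oxacillin and benzylpenicillin, each at 100 μM final. Values are means of three independent experiments; standard deviations within 10% of means.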

For assay [19], the system named is Acinetobacter baumannii. The assay is described as follows: Activity of Acinetobacter baumannii MAD beta-lactamase assessed per mg of protein at 100 uM. In a few lines: as §2
The subject of assay [20] is Escherichia coli. The assay is described as follows: Activity of Escherichia coli TOP10 beta-lactamase OXA-97 assessed as specific activity per mg of protein at 100 uM. The essentials:
as §2

In assay [21] the test system is Acinetobacter baumannii. The assay is described as follows: Activity of Acinetobacter baumannii phenotype 1 beta-lactamase assessed per mg of protein at 100 uM. The essentials:
as §2

Assay [22] has as its system Acinetobacter baumannii. The assay is described as follows: Activity of Acinetobacter baumannii phenotype 2 beta-lactamase assessed per mg of protein at 100 uM. The essentials:
as §2

Broadly, the MIC is the smallest concentration in the dilution series that meets the test's criterion for growth inhibition. `CC1(C)S[C@@H]2[C@H](NC(=O)[C@H](N)c3ccccc3)C(=O)N2[C@H]1C(=O)O` [AMPICILLIN]: the MIC in assay [1] was > 512 µg/mL; in [2], > 512 µg/mL; in assay [3], 128 µg/mL; in assay [4], 512 µg/mL; in assay [5], > 512 µg/mL; in assay [6] it was 128 µg/mL. Besides, the MIC in assay [7] was > 512 µg/mL; in [8] it was > 512 µg/mL; in assay [9] it was > 512 µg/mL; in [10], > 512 µg/mL; in [11], 4 µg/mL (≈ 11.4 µM); in assay [12], 4 µg/mL. For the same molecule, the MIC was > 512 µg/mL in assay [13], > 512 µg/mL in assay [14], 128 µg/mL in assay [15] and > 512 µg/mL in assay [16].
With `CO/N=C(\C(=O)N[C@@H]1C(=O)N2C(C(=O)[O-])=C(C[N+]3(C)CCCC3)CS[C@H]12)c1csc(N)n1` [CEFEPIME], the MIC in assay [7] was 1 µg/mL (≈ 2.08 µM); in [8], 256 µg/mL (≈ 533 µM); in [9], 256 µg/mL (≈ 533 µM); in assay [10], 0.06 µg/mL (≈ 0.125 µM); in assay [17] it was 1 µg/mL (≈ 2.08 µM); in assay [11], 0.06 µg/mL (≈ 0.125 µM). The results for the minimal inhibitory concentration (MIC) in assay [13], in assay [14] and in assay [16] were 0.12 µg/mL (≈ 0.25 µM), 64 µg/mL (≈ 133 µM) and 0.06 µg/mL (≈ 0.125 µM), respectively.
As for `CC1(C)S[C@@H]2[C@H](NC(=O)[C@H](C(=O)O)c3ccsc3)C(=O)N2[C@H]1C(=O)O` [TICARCILLIN], the minimum inhibitory concentration (MIC) in assay [7] is 4 µg/mL (≈ 10.4 µM); in assay [8], > 512 µg/mL; in assay [9] it was 64 µg/mL (≈ 166 µM); in assay [10], > 512 µg/mL; in [17], > 512 µg/mL; in assay [11] it was 4 µg/mL (≈ 10.4 µM). Moreover, the minimal inhibitory concentration (MIC) in assay [13], in assay [14] and in assay [16] was > 512 µg/mL each time.
For the molecule `C[C@H]1[C@H](NC(=O)/C(=N\OC(C)(C)C(=O)O)c2csc(N)n2)C(=O)N1S(=O)(=O)O` [AZTREONAM], the minimal inhibitory concentration (MIC) in assay [7] was found to be 64 µg/mL (≈ 147 µM); in assay [8], 32 µg/mL (≈ 73.5 µM); in assay [9], 128 µg/mL (≈ 294 µM); in [10] it was 0.12 µg/mL (≈ 0.276 µM); in assay [17], 64 µg/mL (≈ 147 µM); in assay [11] it was 0.12 µg/mL (≈ 0.276 µM). In addition, the minimum inhibitory concentration (MIC) worked out at 0.06 µg/mL (≈ 0.138 µM) in assay [13], 128 µg/mL (≈ 294 µM) in assay [14] and 0.06 µg/mL (≈ 0.138 µM) in assay [16].
As to `C[C@@H](O)[C@H]1C(=O)N2C(C(=O)O)=C(S[C@@H]3CN[C@H](C(=O)N(C)C)C3)[C@H](C)[C@H]12` [MEROPENEM], the Activity is 1 mU/mg in assay [18], 1.5 mU/mg in [19], 1 mU/mg in assay [20] and 1.7 mU/mg in assay [21]. The MIC is 0.25 µg/mL (≈ 0.652 µM) in assay [7]; > 64 µg/mL in assay [8]; 16 µg/mL (≈ 41.7 µM) in [9]; 0.12 µg/mL (≈ 0.313 µM) in [10]; 2 µg/mL (≈ 5.22 µM) in assay [17]; 0.06 µg/mL (≈ 0.156 µM) in assay [11]. In addition, the MIC in [13] is 0.5 µg/mL (≈ 1.3 µM); in [14], 16 µg/mL (≈ 41.7 µM); in [16], 0.12 µg/mL (≈ 0.313 µM).
As for `CC(=O)OCC1=C(C(=O)O)N2C(=O)[C@@H](NC(=O)Cc3cccs3)[C@H]2SC1`, the Activity in [18] came to 15 mU/mg; in assay [19], 15 mU/mg; in assay [22], 10 mU/mg; in assay [20], 20 mU/mg; in [21] it was 20 mU/mg.
As to `CC1(C)S[C@@H]2[C@H](NC(=O)Cc3ccccc3)C(=O)N2[C@H]1C(=O)O`, the Activity in assay [18] stood at 150 mU/mg; in [19], 170 mU/mg; in [22] it was 210 mU/mg; in assay [20], 220 mU/mg; in [21], 220 mU/mg.
Take `C[C@@H](O)[C@H]1C(=O)N2C(C(=O)O)=C(SCCNC=N)C[C@H]12` [IMIPENEM ANHYDROUS]: the Activity in assay [18] came to 3 mU/mg; in [19], 4.5 mU/mg; in assay [20] it was 4 mU/mg; in assay [21], 5.2 mU/mg. The minimum inhibitory concentration (MIC) was 0.25 µg/mL (≈ 0.835 µM) in [7]; 32 µg/mL (≈ 107 µM) in assay [8]; 16 µg/mL (≈ 53.4 µM) in assay [9]; 2 µg/mL (≈ 6.68 µM) in assay [10]; 2 µg/mL (≈ 6.68 µM) in assay [17]; 0.06 µg/mL (≈ 0.2 µM) in assay [11]. Besides, the figures for the minimal inhibitory concentration (MIC) in [13], in assay [14] and in assay [16] were 1 µg/mL (≈ 3.34 µM), 32 µg/mL (≈ 107 µM) and 2 µg/mL (≈ 6.68 µM), respectively.
On to `CC(C)(O/N=C(\C(=O)N[C@@H]1C(=O)N2C(C(=O)[O-])=C(C[n+]3ccccc3)CS[C@H]12)c1csc(N)n1)C(=O)O` [CEFTAZIDIME], for which the Activity in assay [18] turned out to be 1.5 mU/mg; in [19], 2 mU/mg; in assay [20] it was 0.5 mU/mg; in assay [21], 1 mU/mg. For the same molecule, the MIC in [7] is 2 µg/mL (≈ 3.66 µM); in assay [8], 128 µg/mL (≈ 234 µM); in [9], > 512 µg/mL; in [10], 0.06 µg/mL (≈ 0.11 µM); in assay [17] it was 2 µg/mL (≈ 3.66 µM); in assay [11], 0.06 µg/mL (≈ 0.11 µM). In addition, the MIC was 0.12 µg/mL (≈ 0.22 µM) in assay [13], > 512 µg/mL in [14] and 0.06 µg/mL (≈ 0.11 µM) in assay [16].
For the molecule `Cc1onc(-c2ccccc2)c1C(=O)N[C@@H]1C(=O)N2[C@@H]1SC(C)(C)[C@@H]2C(=O)O`, the Activity in [18] is 210 mU/mg; in assay [19], 230 mU/mg; in assay [20] it was 220 mU/mg; in assay [21] it was 230 mU/mg.

Source of the values: ChEMBL document CHEMBL1255327, “Carbapenem-resistant Acinetobacter baumannii isolates from Tunisia producing the OXA-58-like carbapenem-hydrolyzing oxacillinase OXA-97” (2008).
